Assay outcomes (PubChem)
FN deposit inh = fibronectin deposition inhibition | actives 0.086% (n = 350,000) | inhibition, % at 12.6 µM | AH1F fibroblasts, Alexa488-fibronectin deposition fluorescence, overnight;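 active means mean inhibition across replicates of 30% or more, regardless of how many single replicates reach that level; inconclusive means mean under 30% yet at least half of replicates reach 30%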;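 further: positive control wells lacked labelled fibronectin entirely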
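Material: AH1F fibroblasts assembling fluorescent fibronectin matrix; amount: 10000 AH1F cells/well; medium: DMEM, 2% serum; reagent: Alexa488-fibronectin, 24 nM final in well; dosing: single compound dose, delivered by pin transfer; incubation: 1 h adhesion, overnight exposure; detection: fluorescence after three HBSS washes, excitation 485 nm, emission 525 nm; measure: fibronectin deposition inhibition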
TWEAK-Fn14 inh = inhibitors of TWEAK-Fn14 interaction signaling; TWEAK-stimulated Fn14 reporter cells, luciferase luminescence, 8 h; inhibition, % at 10 µM; actives 2% (n = 360,000); in the data active means inhibition above about 50%
EWS-Fli inh = EWS/Fli transcriptional activity inhibition | A673 NR0B1-luciferase reporter, viability-normalised | actives 0.67% (n = 350,000) | inhibition, % at 12.6 µM;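 active means mean inhibition of at least 50% after viability correction, with every replicate also passing that limit; inconclusive means mean reaches 50% but only one of two replicates passes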;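 further: firefly luciferase signal divided by Alamar Blue viability fluorescence both relative to DMSO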
TROY signal inh = blocks TROY-dependent signaling in reporter cells | Q293 LMP1-TROYcd NF-kB luciferase reporter, 4 h | inhibition, % at 10 µM | actives 0.98% (n = 360,000);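 active means compounds whose plate-normalised and pattern-corrected inhibition of the luciferase reporter signal at the single screening dose is 50% or more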
LGR2 antag = blocks bursicon-induced cAMP signaling via Drosophila LGR2 | HEK293 LGR2, CRE-luciferase, bursicon-stimulated, 4 h | inhibition, % at 9.99 µM | actives 0.35% (n = 380,000);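 active means drop in luminescence signal, shown as inhibition above about 50% in the replicate tests, limit read from the data, passing the limit was not always enough; inconclusive means probably only some replicates passing the limit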;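 further: agonist challenge used bursicon conditioned medium at about half maximal strength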
XiGFP reactiv = activators of X-chromosome reactivation in mouse fibroblasts; XiGFP mouse fibroblasts, % GFP-positive cells imaging, 3 d; cells co-treated with 5-aza-dC sensitizer; scaled so ellipticine positive control = 100%; activation, % at 7.58 µM; actives 0.055% (n = 360,000); AID 743238;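 active means mean normalized replicate activation at least 10% and every replicate at or above 10%; inconclusive means only one of the two criteria met; inactive means mean below 10% and not all replicates reach 10%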;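 further: 0% = median of on-plate neutral control wells and 100% = ellipticine 6 µM median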
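System: 68-5-11 XiGFP fibroblast line; Timing: 3 days compound exposure; Compound dosing: one concentration, pinned; Benchmarks: positive control ellipticine, 6 µM final; Buffer or medium: DMEM containing 5-aza-dC.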
Numbers without * were called inactive; ? = inconclusive; . = not tested or not shown. An excerpt weighted towards active compounds, which were near 2.3% of everything screened.

SMILES	FN deposit inh	TWEAK-Fn14 inh	EWS-Fli inh	TROY signal inh	LGR2 antag	XiGFP reactiv
Cc1ccccc1-n1ncc2c([N+](=O)[O-])cc([N+](=O)[O-])cc21	.	2	.	51*	3	.
O=C1CSC(=S)N1/N=C/c1ccc(O)c(O)c1O	.	78*	.	-4	.	.
COc1ccc(N2CCN(C(=O)c3[nH]c(C(F)(F)F)nc3-c3ccccc3)CC2)cc1	4	7	-9	4	-8	0
O=[N+]([O-])c1ccc(N=Nc2ccc(O)cc2O)cc1	-2	-19	.	4	.	.
O=C(C[C@@H]1CC[C@@H](NC(=O)C2CC2)[C@@H](CO)O1)NCc1ccncc1	-16	.	-8	.	11	1
Cc1ccn2cc(-c3ccc(Br)cc3)nc2c1	3	73*	62*	33	59*	.
CCNc1nc(N)nc(-c2cc(Cl)ccc2O)n1	.	64*	.	1	.	.
CCOC(=O)C1=C(C)NC(=S)NC1/C=C/c1ccccc1 (stereo unspecified)	7	22	.	6	-5	36*
C[C@H](CO)N1C[C@H](C)[C@@H](CN(C)S(=O)(=O)c2ccccc2)Oc2ccc(NC(=O)CCCCCC(=O)Nc3ccccc3N)cc2CC1=O	.	.	11	.	1	0
C=CCNc1ccc(N2C(=O)CCCC2=O)cc1[N+](=O)[O-]	5	74*	-6	13	4	0
CCCC#Cc1ccc2c(c1)O[C@H](CN(C)C(=O)NC(C)C)[C@H](C)CN([C@H](C)CO)S2(=O)=O	1	.	-2	.	6	-1
COc1ccc(C(=O)N2CCCc3ccccc32)cc1	.	20	.	-11	.	.
O=C(CN1CCOCC1)NCC[C@@H]1CC[C@H](NC(=O)Nc2ccc(F)cc2)[C@@H](CO)O1	.	.	1	.	6	0
CCOC(=O)CSc1nc2cc3c(cc2cc1C#N)OCCO3	6	26	-86	57*	-52	0
CC(=O)N1CC2(C1)[C@H](c1ccc(-c3ccc(C#N)cc3)cc1)[C@@H](CO)N2CCC(F)(F)F	.	.	1	.	-1	0
O=S(=O)(c1ccc(NC(=S)Nc2ccccc2)cc1)N1CCOCC1	-2	3	-9	-21	-16	0
C[C@H]1CCCCO[C@H](CN(C)C(=O)Cc2ccccc2)[C@@H](C)CN([C@@H](C)CO)C(=O)c2cc(NC(=O)Nc3ccccc3)ccc2O1	8	.	-2	.	15	0
COc1cccc(/C=C(\C#N)c2nc3ccc(C)cc3[nH]2)c1OCC(=O)O	-1	1	7	-25	-30	0
Cc1cc(C(C)(C)C)oc1C(=O)OCC(=O)NC1CCCCC1	1	-7	-6	-7	-15	-1
N#C[C@@H]1[C@@H](c2ccc(C#Cc3ccccc3F)cc2)[C@@H](CO)N1C(=O)C1CCCC1	-7	.	.	.	.	0
C(=C\c1ccco1)/c1ccc2ccccc2n1	-12	3	49	-25	-43	0
C[C@@H]1CCCCO[C@H](CN(C)CC2CCCCC2)[C@H](C)CN([C@H](C)CO)C(=O)c2cc(NC(=O)Nc3ccc(C(F)(F)F)cc3)ccc2O1	-5	.	75*	.	.	0
C[C@@H]1CN([C@@H](C)CO)C(=O)c2cc(NC(=O)Nc3ccc(C(F)(F)F)cc3)ccc2O[C@@H](C)CCCCO[C@@H]1CN(C)CC1CCCCC1	0	.	-12	.	9	0
CC(=O)N(C)C[C@@H]1Oc2ncc(C#C[C@H](C)O)cc2C(=O)N([C@@H](C)CO)C[C@@H]1C	1	.	-1	.	15	0
Cc1ccc2nc(CSc3nc(C)cc(C)c3C#N)[nH]c2c1	.	38	.	59*	.	.
SMILES	FN deposit inh	TWEAK-Fn14 inh	EWS-Fli inh	TROY signal inh	LGR2 antag	XiGFP reactiv
CCN1C(=O)/C(=C/C=C2/SCCN2C)SC1=S	.	68*	.	29	.	.
O=C(OCc1cc2ccccc2[nH]c1=O)c1cccs1	-4	57*	8	43	-14	0
CC1=NN(c2ccccc2)C(=O)C1=Cc1ccccc1	.	-9	6	8	2	0
O=S1(=O)N=C(Oc2cccc3ccccc23)c2ccccc21	.	23	.	58*	-17	.
CCN1C(=O)C(C(=O)Nc2ccc(OC)cc2)C2CC1(C)Oc1ccccc12 (stereo unspecified)	.	78*	.	.	.	.
O=C1O/C(=C/c2ccccc2)c2ccccc21	0	-29	8	-36	-15	0
Cc1cc(C)c(Cn2c(=O)n(CCCC(=O)NCc3ccco3)c(=O)c3sccc32)c(C)c1	34*	-2	.	2	.	.
COc1cccc(NC(=O)Nc2nc(SC)ns2)c1	-1	56*	-119	-10	0	0
CCC(CC)NC(=O)c1cc2c(C)nn(Cc3ccccc3Cl)c2s1	.	74*	.	.	.	.
CCCC[C@H](CN[C@@H](CNC)[C@H](C)CC)NCCC12CCC(CC1)C2	-2	-11	57*	-20	35	0
CO[C@H]1CN(C)C(=O)c2ccc(NC(=O)C3CC3)cc2OC[C@H](C)N(C(=O)NC(C)C)C[C@H]1C	-2	.	-4	.	-7	-1
CC(C)(C)c1ccc(OC(=O)Nc2ccc(O)c(C(=O)O)c2)cc1	-7	73*	8	13	-21	0
COc1ccc(C(=O)N2CCN(c3ncnc4c(-c5ccccc5)nsc34)CC2)cc1	2	16	.	6	.	.
O=C(/C=C/c1ccco1)Nc1scc(-c2ccccc2)c1C(=O)O	-5	67*	-87	15	17	0
CN(C)CCCNS(=O)(=O)c1ccc(N2CCN(Cc3ccc4c(c3)OCO4)CC2)c([N+](=O)[O-])c1	7	35	52*	27	5	0
CCOC(=O)c1csc(NC(=O)c2ccc(OCC)cc2)n1	-4	37	53*	0	50	0
CCCC(=O)N1CC2(CCN(C(=O)C3CCC3)CC2)c2c(n(C)c3cc(OC)ccc23)[C@@H]1CO	.	.	-7	.	-3	0
C[C@H]1CN([C@@H](C)CO)C(=O)Cc2cc(NC(=O)Nc3ccc4c(c3)OCO4)ccc2O[C@@H]1CN(C)C(=O)Nc1ccc(C(F)(F)F)cc1	.	.	-3	.	-4	-1
O=S1(=O)c2ccc(Br)cc2N2CCC[C@@H]2CN1Cc1ccccc1	7	15	52*	24	-2	1
O=C(/C=C\Nc1ccccc1Br)c1ccc2c(c1)OCO2	-14	61*	75*	47	79*	0
CCOC(=O)C1=NNC(C(=O)c2ccc(Cl)cc2)C1c1ccc(OC)cc1 (stereo unspecified)	0	-13	1	-8	3	0
CC(=O)NCCc1ccc(C(=O)COC(=O)c2ccc(C)s2)cc1	-3	-21	-7	-16	-32	0
Cc1ccc(S(=O)(=O)N2CCOCC2)cc1C(=O)NCCN1C(=O)S/C(=C\c2ccccc2Cl)C1=O	5	-1	.	3	29	0
